Lmaj promast – inhibitors of Leishmania major promastigote growth | AID 1063 | actives 9% (n = 200,000) | inhibition, % at 10 µM | Leishmania major promastigotes, resazurin fluorescence viability; in the data active means inhibition above about 50%;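 further: promastigotes grown with compound for 44 hours at 28 °C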
TNAP inh no acc – TNAP (human) inhibition, acceptor-free conditions | AID 1012 | purified TNAP, CDP-star luminescence, 30 min | inhibition, % at 20 µM | actives 0.26% (n = 200,000);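 active means tissue-nonspecific alkaline phosphatase inhibition above about 50% at 20 µM in the single-dose screen, limit read from the data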
Target sequence (P05186 whole entry, looked up): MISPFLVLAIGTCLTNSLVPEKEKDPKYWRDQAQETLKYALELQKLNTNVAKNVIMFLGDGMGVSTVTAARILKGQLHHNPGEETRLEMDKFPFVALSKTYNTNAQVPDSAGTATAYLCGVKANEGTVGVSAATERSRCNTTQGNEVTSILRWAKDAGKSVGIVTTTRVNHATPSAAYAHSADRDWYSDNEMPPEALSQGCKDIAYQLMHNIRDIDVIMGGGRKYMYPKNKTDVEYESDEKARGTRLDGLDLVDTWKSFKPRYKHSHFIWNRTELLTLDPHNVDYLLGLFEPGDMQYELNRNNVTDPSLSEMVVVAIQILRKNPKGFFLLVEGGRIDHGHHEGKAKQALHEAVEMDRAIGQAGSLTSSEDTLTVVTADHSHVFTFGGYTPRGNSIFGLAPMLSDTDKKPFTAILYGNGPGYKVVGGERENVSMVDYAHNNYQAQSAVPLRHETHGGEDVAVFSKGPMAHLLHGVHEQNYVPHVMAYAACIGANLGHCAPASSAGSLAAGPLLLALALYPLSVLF
HCT116 bCat-KO – beta-catenin-lacking colon tumor cell growth suppression. HCT116 beta-catenin knockout viability, CellTiter-Glo, 60 h; hits give low values. viability, % at 10 µM. actives 1.5% (n = 140,000). AID 818;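 active means viability at or under a set limit, the compound median less 4 SD, cut at about 6% in these data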
TNAP act hiacc – increases human TNAP activity under high phosphate acceptor concentration; P05186; 200,000 tested, under 10 active; AID 1136; purified TNAP, CDP-star luminescence, 1 M DEA, 30 min; hits give high values; 0 = EDTA background, 1 = DMSO-only activity; activation factor at 20 µM;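 active means activation factor at least 2 at 20 µM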
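Measured by: Luminescent substrate turnover signal | Test system: Human TNAP | Input: TNAP 1/800 final | Dosing: 20 µM single point | Schedule: 30 min, room temperature | Controls: EDTA wells as negative control, DMSO wells as positive control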
PTEN del growth – growth suppressors of cells with PTEN tumor suppressor deletion | viability, % at 10 µM | actives 1.2% (n = 140,000) | HCT116 PTEN-null viability, CellTiter-Glo, 60 h; hits give low values;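 active means viability at or below a set limit, 4 SD under the median of all tested compounds, cut at about 3.7% in these data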;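 further: PTEN knockout HCT116 line with beta catenin targeted HCT116 as companion control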
TNAP inh hi DEA – TNAP (human) inhibition, high acceptor; P05186; purified TNAP, CDP-star luminescence, 1 M DEA; inhibition, % at 20 µM; actives 0.03% (n = 200,000);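 active means over 50% inhibition of tissue-nonspecific alkaline phosphatase at 20 µM in the single-dose screen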
L major 1uM – inhibitors of Leishmania major promastigote growth, repeat at 1 uM; shares compounds with Lmaj promast; L. major promastigote growth, resazurin fluorescence, 48 h; inhibition, % at 1 µM; actives 13% (n = 1,100); AID 1258;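 active means inhibition above about 50% in both repeat tests, limit read from the data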
Hits are given with their value. Rows were chosen to be rich in hits. Some 9.6% of all compounds tested hit in one or more screens of this group.

Results for CCN(CC)C(=S)SSC(=S)N(CC)CC ?
Lmaj promast: 100; TNAP inh no acc: inactive; HCT116 bCat-KO: 1.1; TNAP act hiacc: inactive; PTEN del growth: 0.9; TNAP inh hi DEA: inactive; L major 1uM: 98

What do the screens show for `O=C1C(Cl)=C(N2CCCCC2)C(=O)C(Cl)=C1c1cnc(N2CCCCC2)s1`?
Lmaj promast: 58.5; TNAP inh no acc: inactive; HCT116 bCat-KO: 1.1; TNAP act hiacc: inactive; PTEN del growth: 1.5; TNAP inh hi DEA: inactive; L major 1uM: inactive

Results for O=C(NNC(=S)Nc1ccc(Cl)cc1Cl)c1ccc(N2CCOCC2)c([N+](=O)[O-])c1 ?
Lmaj promast: inactive; TNAP inh no acc: inactive; HCT116 bCat-KO: inactive; TNAP act hiacc: inactive; PTEN del growth: inactive; TNAP inh hi DEA: inactive

What do the screens show for `CSc1c2c(nc3ncnn13)CCC2`?
Lmaj promast: 51.2; TNAP inh no acc: inactive; HCT116 bCat-KO: inactive; TNAP act hiacc: inactive; PTEN del growth: inactive; TNAP inh hi DEA: inactive; L major 1uM: inactive

Results for COC(=O)CC(c1ccc(C(C)C)cc1)n1cccc1 (stereo not given) ?
Lmaj promast: inactive; TNAP inh no acc: inactive; TNAP act hiacc: inactive; TNAP inh hi DEA: inactive

What do the screens show for `Cc1c(C(=O)O)oc2c1/C(=N\O)CCC2`?
Lmaj promast: 54; TNAP inh no acc: inactive; HCT116 bCat-KO: inactive; TNAP act hiacc: inactive; PTEN del growth: inactive; TNAP inh hi DEA: inactive; L major 1uM: inactive

How did COC(=O)c1cc(NC(=O)/C=C/c2ccccc2)ccc1O do in these assays?
Lmaj promast: inactive; TNAP inh no acc: inactive; TNAP act hiacc: inactive; TNAP inh hi DEA: inactive

What do the screens show for `O=C1C(=O)c2c(C(=O)c3ccccc3)coc2-c2ccccc21`?
Lmaj promast: 100.4; TNAP inh no acc: inactive; HCT116 bCat-KO: 1.8; TNAP act hiacc: inactive; PTEN del growth: 1.5; TNAP inh hi DEA: inactive; L major 1uM: 61.2

How did CCOC(=O)C(C)On1c(-c2cccc(Cl)c2)nc2ccc([N+](=O)[O-])cc21 (stereo not given) do in these assays?
Lmaj promast: 95.2; TNAP inh no acc: inactive; HCT116 bCat-KO: inactive; TNAP act hiacc: inactive; PTEN del growth: inactive; TNAP inh hi DEA: inactive; L major 1uM: inactive

How did Cc1ccc(NC(=O)CNC2CCS(=O)(=O)C2)cc1C (stereo not given) do in these assays?
Lmaj promast: inactive; TNAP inh no acc: inactive; TNAP act hiacc: inactive; TNAP inh hi DEA: inactive

Results for CN(C)S(=O)(=O)c1ccc(C(=O)OCCn2cnc3c2c(=O)n(C)c(=O)n3C)cc1 ?
Lmaj promast: inactive; TNAP inh no acc: inactive; TNAP act hiacc: inactive; TNAP inh hi DEA: inactive

What do the screens show for `N[C@@H](CO)c1nnc([C@H](CCC(=O)O)NC(=O)C2CCNCC2)o1`?
Lmaj promast: inactive; TNAP inh no acc: inactive; TNAP act hiacc: inactive; TNAP inh hi DEA: inactive

Results for CC(=O)C1=NN(c2ccccc2)C(c2cccs2)N1c1ccc(N(C)C)cc1 (stereo not given) ?
Lmaj promast: 96; TNAP inh no acc: inactive; HCT116 bCat-KO: inactive; TNAP act hiacc: inactive; PTEN del growth: inactive; TNAP inh hi DEA: inactive; L major 1uM: inactive

How did COC(=O)CN1C(c2cccc(Cl)c2)=Nc2ccc(Cl)cc2C1c1ccccc1 (stereo not given) do in these assays?
Lmaj promast: 60.0; TNAP inh no acc: inactive; HCT116 bCat-KO: inactive; TNAP act hiacc: inactive; PTEN del growth: inactive; TNAP inh hi DEA: inactive; L major 1uM: inactive

Results for Cc1[nH]c2ccccc2c1/C=C/c1cc[n+](C)cc1 ?
Lmaj promast: 65; TNAP inh no acc: inactive; HCT116 bCat-KO: inactive; TNAP act hiacc: inactive; PTEN del growth: inactive; TNAP inh hi DEA: inactive; L major 1uM: inactive

How did Cc1ccc(NC(=S)Nc2ccc(F)cc2)c(C)c1 do in these assays?
Lmaj promast: inactive; TNAP inh no acc: inactive; TNAP act hiacc: inactive; TNAP inh hi DEA: inactive

What do the screens show for `Cc1ccc(S(=O)(=O)c2ccc(NN)cc2)cc1`?
Lmaj promast: 97; TNAP inh no acc: inactive; TNAP act hiacc: inactive; TNAP inh hi DEA: inactive; L major 1uM: inactive

Results for COc1ccc(/C=N/Nc2nc(-c3cccc(S(=O)(=O)N4CCCC4)c3)cs2)cc1OC ?
Lmaj promast: inactive; TNAP inh no acc: inactive; HCT116 bCat-KO: inactive; TNAP act hiacc: inactive; PTEN del growth: inactive; TNAP inh hi DEA: inactive

Bioassay records: PubChem, several laboratories
